Here are results for two compounds from ChEMBL document CHEMBL1687700, “Discovery of an Orally Efficacious Imidazo[5,1-f][1,2,4]triazine Dual Inhibitor of IGF-1R and IR” (ACS Med Chem Lett, 2010).

Series [1] in a line: Clearance in CD-1 mouse at 5 mg/kg, iv administered as single dose. It is filed as ADME, organism-based. More on the design: dose 5 mg/kg, route intravenous. To be noted: in vivo.
The subject of a further series is Mus musculus. Kind of series: (§1) Oral bioavailability in CD-1 mouse at 25 mg/kg, po administered as single dose. The class given is ADME, organism-based. To be noted: mouse, in vivo.
The nature of series [2]: Antiproliferative activity against human GEO cells expressing IR assessed as intracellular ATP content after 3 days by Cell Titre-Glo luminescent assay. The class given is functional, cell-based. To be noted: 72 h.
Series [3] can be described thus: Genotoxicity in Salmonella Typhimurium by Ames test in absence of S9 liver microsomes. The class given is toxicity, Microsome. Conditions: salmonella enterica subsp. enterica serovar typhimurium. A general note: In the Ames test, an excess of revertant colonies over the control signals mutagenicity.
The nature of series [4]: Permeability of the compound by PAMPA assay at pH 7.4. The class given is ADME. Conditions: read-out: permeability. The method, boiled down: (§2)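 Parallel artificial membrane permeability assay run at pH 5.0 and pH 7.4; permeability reported in nm/s.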
(In general: The PAMPA barrier holds no transporters, so it reflects passive diffusion.)

Series [5] in a line: Antiproliferative activity against human GEO cells expressing IGF-1R assessed as intracellular ATP content after 3 days by Cell Titre-Glo luminescent assay. It is filed as functional, cell-based. To be noted: 72 h.
Series [6] in a line: Clearance in Sprague-Dawley rat at 5 mg/kg, iv administered as single dose. To be noted: in vivo. The class given is ADME, organism-based. More on the design: dose 5 mg/kg, route intravenous. The method, boiled down:
(§3)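 Single 5 mg/kg iv dose used to derive clearance and Vss; median values reported per species (female rat, male rhesus monkey).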

In a further series the target is T1, Cytochrome P450 1A2 (Homo sapiens, UniProt P05177).
T1 sequence (P05177 whole entry): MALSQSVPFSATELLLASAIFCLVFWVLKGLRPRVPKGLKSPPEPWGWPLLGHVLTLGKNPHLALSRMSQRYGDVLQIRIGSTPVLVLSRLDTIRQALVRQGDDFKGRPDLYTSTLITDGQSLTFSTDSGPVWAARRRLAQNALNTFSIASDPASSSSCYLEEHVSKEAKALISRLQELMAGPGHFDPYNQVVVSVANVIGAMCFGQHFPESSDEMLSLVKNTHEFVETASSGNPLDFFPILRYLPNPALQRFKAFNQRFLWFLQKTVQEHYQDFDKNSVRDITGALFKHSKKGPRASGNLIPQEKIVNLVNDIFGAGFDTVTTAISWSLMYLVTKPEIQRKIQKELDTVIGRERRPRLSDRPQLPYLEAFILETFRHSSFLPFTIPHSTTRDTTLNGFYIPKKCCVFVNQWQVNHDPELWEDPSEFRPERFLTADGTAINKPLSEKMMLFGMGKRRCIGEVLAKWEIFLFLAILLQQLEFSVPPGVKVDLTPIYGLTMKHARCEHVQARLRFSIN
Nature of the series: Inhibition of CYP1A2. The class given is ADME.

Series [7] is described as follows: Oral bioavailability in Sprague-Dawley rat at 25 mg/kg administered as single dose. The class given is ADME, organism-based. Conditions: in vivo.
Series [8] can be described thus: Volume of distribution at steady state in CD-1 mouse at 5 mg/kg, iv administered as single dose. The class given is ADME, organism-based. More on the design: dose 5 mg/kg, route intravenous. Conditions: in vivo, read-out: Vdss.
The nature of series [9]: Volume of distribution at steady state in Sprague-Dawley rat at 5 mg/kg, iv administered as single dose. The class given is ADME, organism-based. Details: dose 5 mg/kg, route intravenous. To be noted: in vivo, read-out: Vdss. The gist of the method:
as §3

For another series, the species on record is Rattus norvegicus. Kind of series: Toxicity in rat after 14 days. The class given is organism-based. To be noted: in vivo, 336 h.
Series [10] in a line: Genotoxicity in Salmonella Typhimurium by Ames test in presence of S9 liver microsomes. It is filed as toxicity, Microsome. Conditions: salmonella enterica subsp. enterica serovar typhimurium.
The nature of series [11]: Cmax in CD-1 mouse plasma at 25 mg/kg, po administered as single dose. The class given is ADME, organism-based. More on the design: dose 25 mg/kg, route oral.
Series [12] is described as follows: Permeability of the compound by PAMPA assay at pH 5.0. The class given is ADME. Conditions: read-out: permeability. The gist of the method: as §2
Series [13] can be described thus: Cmax in Sprague-Dawley rat at 25 mg/kg, po administered as single dose. To be noted: in vivo. It is filed as ADME, organism-based. More on the design: dose 25 mg/kg, route oral.
The target in series [14] is Insulin-like growth factor 1 receptor (Homo sapiens, UniProt P08069). Nature of the series: Inhibition of auto-phosphorylation of human IGF1R expressed in mouse NIH-3T3 cells after 2 hrs by luminometry. It is filed as cell-based, NIH3T3.
Series [15] in a line: AUC in Sprague-Dawley rat at 25 mg/kg, po administered as single dose. It is filed as ADME, organism-based. More on the design: dose 25 mg/kg, route oral. Conditions: plasma. The method, boiled down:
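Single oral dose of 25 mg/kg, given as the free base in 50:50 PEG-400:25 mM tartaric acid, to female rats. Plasma AUC (ng h/mL) is reported as the median. Clearance parameters come from a separate 5 mg/kg iv dose.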

In the next series the target is Insulin receptor (Homo sapiens, UniProt P06213). Nature of the series: Inhibition of auto-phosphorylation of human IR expressed in human HepG2 cells after 2 hrs by luminometry. The class given is cell-based.
Series [16] in a line: Extraction ratio of hepatic clearance to hepatic blood flow in mouse microsomes. It is filed as ADME, Microsome. Conditions: liver microsomes. For orientation: Microsomes from liver hold many membrane-bound enzymes, among them those of drug oxidation.
A short description of series [17]: Extraction ratio of hepatic clearance to hepatic blood flow in human microsomes. It is filed as ADME, Microsome. Conditions: liver microsomes.
A further series has as its target Cytochrome P450 2D6 (Homo sapiens, UniProt P10635). Nature of the series: Inhibition of CYP2D6. It is filed as ADME.
In another series the target is Cytochrome P450 3A4 (Homo sapiens, UniProt P08684). Nature of the series: Inhibition of CYP3A4. The class given is ADME.
Series [18] can be described thus: as §1. It is filed as ADME, organism-based. Conditions: CD-1, mouse, in vivo.

Usually clearance stands for a measure of how efficiently the substance is removed, as volume per time. What is called EC50 is the concentration at which the effect is half-maximal. The IC50 is the concentration at which inhibition is half-maximal. As usually defined, the bioavailability is the share of a dose that reaches the circulation, judged against a reference dose that is usually intravenous. A higher bioavailability goes with good availability. Broadly, the Cmax is the peak of the concentration-time curve. As usually defined, the AUC is the area under the concentration-time curve, a measure of exposure. High values mean high exposure, low ones low exposure.

Sequence of Cytochrome P450 3A4 (P08684 whole entry): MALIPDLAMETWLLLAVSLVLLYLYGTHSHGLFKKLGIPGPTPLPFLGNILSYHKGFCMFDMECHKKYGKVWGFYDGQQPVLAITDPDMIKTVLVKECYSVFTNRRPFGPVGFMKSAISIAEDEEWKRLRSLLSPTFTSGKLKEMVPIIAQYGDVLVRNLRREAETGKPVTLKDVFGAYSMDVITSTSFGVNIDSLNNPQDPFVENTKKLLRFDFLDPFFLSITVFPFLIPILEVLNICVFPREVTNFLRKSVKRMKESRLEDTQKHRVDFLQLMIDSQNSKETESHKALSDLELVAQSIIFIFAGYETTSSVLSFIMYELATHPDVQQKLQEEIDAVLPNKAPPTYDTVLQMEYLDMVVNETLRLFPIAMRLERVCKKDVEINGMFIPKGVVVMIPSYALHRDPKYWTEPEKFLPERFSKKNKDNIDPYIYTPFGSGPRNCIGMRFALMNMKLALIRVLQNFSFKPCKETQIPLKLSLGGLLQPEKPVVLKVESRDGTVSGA
Sequence of Insulin-like growth factor 1 receptor (P08069 31-736 limits assumed): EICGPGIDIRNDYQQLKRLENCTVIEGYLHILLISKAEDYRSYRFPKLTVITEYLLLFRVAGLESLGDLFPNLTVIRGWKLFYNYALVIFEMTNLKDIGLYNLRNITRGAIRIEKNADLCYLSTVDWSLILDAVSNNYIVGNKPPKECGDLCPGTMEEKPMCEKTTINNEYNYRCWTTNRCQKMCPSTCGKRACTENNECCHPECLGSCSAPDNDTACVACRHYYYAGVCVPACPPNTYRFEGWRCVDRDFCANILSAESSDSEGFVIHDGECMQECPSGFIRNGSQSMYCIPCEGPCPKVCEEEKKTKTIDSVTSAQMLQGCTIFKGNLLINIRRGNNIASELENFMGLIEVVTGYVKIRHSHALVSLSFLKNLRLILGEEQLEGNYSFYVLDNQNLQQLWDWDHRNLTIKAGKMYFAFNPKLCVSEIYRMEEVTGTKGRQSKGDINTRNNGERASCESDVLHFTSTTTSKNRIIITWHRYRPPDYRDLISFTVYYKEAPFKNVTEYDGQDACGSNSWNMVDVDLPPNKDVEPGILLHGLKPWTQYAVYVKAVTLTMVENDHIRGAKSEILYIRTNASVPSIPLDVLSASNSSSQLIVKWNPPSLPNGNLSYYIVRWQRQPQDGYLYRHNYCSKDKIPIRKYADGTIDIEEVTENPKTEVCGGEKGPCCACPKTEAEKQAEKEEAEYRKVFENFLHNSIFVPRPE
Sequence of Insulin-like growth factor 1 receptor (P08069 741-1367 limits assumed): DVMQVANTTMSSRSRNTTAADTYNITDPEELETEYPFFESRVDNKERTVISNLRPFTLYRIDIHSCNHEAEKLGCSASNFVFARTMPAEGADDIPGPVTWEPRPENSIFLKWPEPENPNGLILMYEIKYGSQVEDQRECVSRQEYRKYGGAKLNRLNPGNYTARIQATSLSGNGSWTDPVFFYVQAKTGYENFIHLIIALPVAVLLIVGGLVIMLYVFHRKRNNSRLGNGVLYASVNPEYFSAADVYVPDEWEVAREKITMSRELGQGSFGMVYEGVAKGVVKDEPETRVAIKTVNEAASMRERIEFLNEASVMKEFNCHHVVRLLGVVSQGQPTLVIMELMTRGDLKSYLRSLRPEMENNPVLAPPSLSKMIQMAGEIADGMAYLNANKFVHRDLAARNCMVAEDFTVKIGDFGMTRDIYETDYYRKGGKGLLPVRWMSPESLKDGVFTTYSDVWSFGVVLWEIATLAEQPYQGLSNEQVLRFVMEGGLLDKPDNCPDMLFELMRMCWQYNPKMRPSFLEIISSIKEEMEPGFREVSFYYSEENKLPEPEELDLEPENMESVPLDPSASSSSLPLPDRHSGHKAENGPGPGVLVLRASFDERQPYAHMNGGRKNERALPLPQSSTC
Sequence of Insulin receptor (P06213 28-758 limits assumed): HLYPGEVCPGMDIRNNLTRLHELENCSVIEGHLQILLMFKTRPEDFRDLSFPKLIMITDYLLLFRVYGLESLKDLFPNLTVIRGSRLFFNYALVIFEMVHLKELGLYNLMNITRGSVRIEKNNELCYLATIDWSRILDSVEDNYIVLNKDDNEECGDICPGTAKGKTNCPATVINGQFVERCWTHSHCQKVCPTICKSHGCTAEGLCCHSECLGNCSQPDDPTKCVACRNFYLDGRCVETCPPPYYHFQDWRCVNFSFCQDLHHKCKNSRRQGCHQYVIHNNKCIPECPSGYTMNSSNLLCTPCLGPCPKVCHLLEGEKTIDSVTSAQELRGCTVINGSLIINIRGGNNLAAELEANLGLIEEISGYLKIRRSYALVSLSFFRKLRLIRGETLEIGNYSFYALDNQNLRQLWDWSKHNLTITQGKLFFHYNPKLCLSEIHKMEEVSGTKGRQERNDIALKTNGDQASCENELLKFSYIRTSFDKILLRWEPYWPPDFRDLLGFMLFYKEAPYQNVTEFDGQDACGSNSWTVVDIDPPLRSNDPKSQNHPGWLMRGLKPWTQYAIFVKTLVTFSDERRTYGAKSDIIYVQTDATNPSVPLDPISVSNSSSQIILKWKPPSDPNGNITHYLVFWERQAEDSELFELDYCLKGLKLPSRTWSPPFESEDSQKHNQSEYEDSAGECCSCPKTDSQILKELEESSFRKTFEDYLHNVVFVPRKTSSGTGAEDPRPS
Sequence of Insulin receptor (P06213 763-1382 limits assumed): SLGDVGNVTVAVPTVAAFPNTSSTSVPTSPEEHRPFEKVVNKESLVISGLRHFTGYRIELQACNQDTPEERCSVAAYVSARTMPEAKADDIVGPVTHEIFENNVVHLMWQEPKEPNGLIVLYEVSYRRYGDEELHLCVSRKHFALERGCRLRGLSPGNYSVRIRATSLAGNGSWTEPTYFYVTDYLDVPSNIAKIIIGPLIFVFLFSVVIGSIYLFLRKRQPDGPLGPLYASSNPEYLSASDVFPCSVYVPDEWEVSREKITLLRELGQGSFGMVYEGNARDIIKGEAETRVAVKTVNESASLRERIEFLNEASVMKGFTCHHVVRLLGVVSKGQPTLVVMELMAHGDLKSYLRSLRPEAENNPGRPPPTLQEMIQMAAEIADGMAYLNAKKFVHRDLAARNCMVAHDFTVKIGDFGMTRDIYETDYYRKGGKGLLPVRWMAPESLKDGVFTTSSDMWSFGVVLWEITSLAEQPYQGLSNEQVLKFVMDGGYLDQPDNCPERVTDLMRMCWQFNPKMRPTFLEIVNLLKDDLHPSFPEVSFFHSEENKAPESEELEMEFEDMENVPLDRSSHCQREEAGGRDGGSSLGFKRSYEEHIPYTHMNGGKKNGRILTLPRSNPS
Sequence of Cytochrome P450 2D6 (P10635 whole entry): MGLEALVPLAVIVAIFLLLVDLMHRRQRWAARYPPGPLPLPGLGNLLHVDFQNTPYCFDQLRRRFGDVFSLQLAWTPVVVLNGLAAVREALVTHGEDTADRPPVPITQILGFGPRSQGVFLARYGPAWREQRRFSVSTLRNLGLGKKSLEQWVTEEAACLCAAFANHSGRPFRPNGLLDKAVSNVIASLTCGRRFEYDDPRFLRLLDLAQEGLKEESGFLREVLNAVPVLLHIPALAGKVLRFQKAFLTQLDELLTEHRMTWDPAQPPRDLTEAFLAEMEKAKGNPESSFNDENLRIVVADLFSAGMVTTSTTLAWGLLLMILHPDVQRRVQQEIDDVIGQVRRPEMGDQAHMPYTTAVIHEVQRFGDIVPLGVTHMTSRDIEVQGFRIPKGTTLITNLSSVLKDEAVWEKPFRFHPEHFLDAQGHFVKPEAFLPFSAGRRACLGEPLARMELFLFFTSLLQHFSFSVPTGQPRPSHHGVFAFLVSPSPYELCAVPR

Consider `C[C@]1(O)C[C@@H](c2nc(-c3ccc4ccc(-c5ccccc5)nc4c3F)c3c(N)ncnn32)C1`, for which the clearance in [1] and in [6] was 4 mL/min/kg in each case. Moreover, the F in the series with Mus musculus worked out at 162%. Also, the EC50 in series [2] and in [5] was 130 nM each time. In addition, the Activity result (in series [3]; in the series listed under Rattus norvegicus; in series [10]) was “Non-toxic” each time. Moreover, the Papp in series [4] stood at 110 ×10⁻⁶ cm/s; in series [12] it was 109 ×10⁻⁶ cm/s. Further, the IC50 against Cytochrome P450 1A2 was greater than 25000 nM; in [14] it was 17 nM; at Insulin receptor, 76 nM; against Cytochrome P450 2D6 it was greater than 25000 nM; against Cytochrome P450 3A4, greater than 25000 nM. The compound further had a bioavailability in series [7] of 64%. Also, the results for the Vd in [8] and in [9] were 1 L/kg and 0.97 L/kg, respectively. Besides, the results for the Cmax in series [11] and in [13] were 20.5 µM and 11.3 µM, respectively. The AUC in series [15] was found to be 62400 ng·h/mL. Further, the hepatic extraction ratio in series [16] was found to be 0.43; in [17], 0.55.
In turn, `Nc1ncnn2c1c(-c1ccc3ccc(-c4ccccc4)nc3c1F)nc2[C@H]1C[C@@H](N2CCN(C=O)CC2)C1` displayed a clearance in [1] of 7 mL/min/kg. In [18], this compound gave a bioavailability of 18%. For the same compound, the Papp was 105 ×10⁻⁶ cm/s in series [4] and 20.4 ×10⁻⁶ cm/s in series [12]. Further, the Vd in [8] was 1.2 L/kg. In series [11], the peak level (Cmax) was 3.1 µM.
